# Test results: the M2OR odorant receptor database
# Tests used:
# Details in all cases: stereoisomer not certain
# OR2T34 (Homo sapiens) = biological target: T1, OR2T34 (Homo sapiens) (UniProt Q8NGX1)
# T1 sequence (whole entry): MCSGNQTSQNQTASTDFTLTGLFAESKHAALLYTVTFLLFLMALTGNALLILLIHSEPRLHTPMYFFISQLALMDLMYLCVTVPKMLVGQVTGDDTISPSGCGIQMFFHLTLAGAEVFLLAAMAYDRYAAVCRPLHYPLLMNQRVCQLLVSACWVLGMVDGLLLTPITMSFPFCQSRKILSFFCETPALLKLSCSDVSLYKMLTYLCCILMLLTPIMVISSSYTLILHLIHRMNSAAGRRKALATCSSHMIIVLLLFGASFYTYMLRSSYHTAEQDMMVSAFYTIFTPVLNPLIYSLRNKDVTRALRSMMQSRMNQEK
# In short: (§1)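 Assay methods differ from source to source, frequently being transient luciferase assays in mammalian cell lines. For each receptor–molecule pair, the label responsive (active) applies when the original authors judged the measured signal statistically different from baseline, and non-responsive (inactive) applies otherwise.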
# OR2T4 (Homo sapiens) = biological target: T2, OR2T4 (Homo sapiens) (UniProt Q8NH00)
# T2 sequence (whole entry): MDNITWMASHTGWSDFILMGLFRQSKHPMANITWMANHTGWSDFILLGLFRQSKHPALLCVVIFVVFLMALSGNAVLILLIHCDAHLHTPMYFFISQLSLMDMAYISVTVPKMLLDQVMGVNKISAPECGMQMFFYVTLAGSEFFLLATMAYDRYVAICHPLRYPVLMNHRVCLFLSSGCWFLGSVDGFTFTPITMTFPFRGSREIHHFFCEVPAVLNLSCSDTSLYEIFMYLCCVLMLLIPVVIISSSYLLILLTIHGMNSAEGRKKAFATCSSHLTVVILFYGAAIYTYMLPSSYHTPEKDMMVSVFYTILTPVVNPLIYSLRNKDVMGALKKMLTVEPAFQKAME
# In short: as §1
# OR2T2 (Homo sapiens) = OR2T2 (Homo sapiens) (UniProt Q6IF00)
# Chain of OR2T2 (Homo sapiens) (Q6IF00 whole entry): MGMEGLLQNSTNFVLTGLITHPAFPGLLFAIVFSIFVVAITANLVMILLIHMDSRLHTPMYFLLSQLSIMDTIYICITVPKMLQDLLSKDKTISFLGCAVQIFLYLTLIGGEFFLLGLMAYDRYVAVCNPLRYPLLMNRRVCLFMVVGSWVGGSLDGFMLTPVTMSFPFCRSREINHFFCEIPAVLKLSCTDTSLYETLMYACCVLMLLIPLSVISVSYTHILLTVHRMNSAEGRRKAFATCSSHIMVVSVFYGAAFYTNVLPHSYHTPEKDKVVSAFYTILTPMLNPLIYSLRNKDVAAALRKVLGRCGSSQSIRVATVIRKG
# In short: as §1
# OR2T27 (Homo sapiens) = OR2T27 (Homo sapiens) (UniProt Q8NH04)
# Chain of OR2T27 (Homo sapiens) (Q8NH04 whole entry): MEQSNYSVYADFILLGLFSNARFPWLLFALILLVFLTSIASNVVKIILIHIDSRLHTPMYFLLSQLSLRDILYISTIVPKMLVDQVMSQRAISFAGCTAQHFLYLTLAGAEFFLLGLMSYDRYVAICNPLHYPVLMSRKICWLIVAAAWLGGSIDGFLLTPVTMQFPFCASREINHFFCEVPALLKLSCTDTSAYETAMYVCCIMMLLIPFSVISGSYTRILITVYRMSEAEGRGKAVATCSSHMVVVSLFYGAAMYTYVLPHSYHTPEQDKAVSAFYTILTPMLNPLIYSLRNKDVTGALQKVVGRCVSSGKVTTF
# In short: as §1
# OR2T29 (Homo sapiens) = OR2T29 (Homo sapiens) (UniProt Q8NH02)
# Chain of OR2T29 (Homo sapiens) (Q8NH02 whole entry): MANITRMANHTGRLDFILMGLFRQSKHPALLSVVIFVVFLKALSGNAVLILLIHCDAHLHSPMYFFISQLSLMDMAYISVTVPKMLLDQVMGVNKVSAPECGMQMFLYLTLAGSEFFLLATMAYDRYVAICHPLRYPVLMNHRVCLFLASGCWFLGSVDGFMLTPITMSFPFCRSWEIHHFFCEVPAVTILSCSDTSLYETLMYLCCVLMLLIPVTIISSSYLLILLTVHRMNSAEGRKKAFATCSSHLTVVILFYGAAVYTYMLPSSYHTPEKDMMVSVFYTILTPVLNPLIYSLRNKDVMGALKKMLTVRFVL
# In short: as §1
# OR2T3 (Homo sapiens) = OR2T3 (Homo sapiens) (UniProt Q8NH03)
# Chain of OR2T3 (Homo sapiens) (Q8NH03 whole entry): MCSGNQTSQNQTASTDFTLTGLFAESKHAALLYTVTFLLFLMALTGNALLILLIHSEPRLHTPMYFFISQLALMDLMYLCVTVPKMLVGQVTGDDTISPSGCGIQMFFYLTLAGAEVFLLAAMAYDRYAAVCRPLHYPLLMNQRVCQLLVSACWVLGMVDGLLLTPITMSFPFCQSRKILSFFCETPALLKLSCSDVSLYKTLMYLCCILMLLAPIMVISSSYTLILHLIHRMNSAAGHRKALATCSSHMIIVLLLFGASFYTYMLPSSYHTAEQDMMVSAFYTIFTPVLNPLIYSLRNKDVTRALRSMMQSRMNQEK
# In short: as §1
# OR2T33 (Homo sapiens) = OR2T33 (Homo sapiens) (UniProt Q8NG76)
# Chain of OR2T33 (Homo sapiens) (Q8NG76 whole entry): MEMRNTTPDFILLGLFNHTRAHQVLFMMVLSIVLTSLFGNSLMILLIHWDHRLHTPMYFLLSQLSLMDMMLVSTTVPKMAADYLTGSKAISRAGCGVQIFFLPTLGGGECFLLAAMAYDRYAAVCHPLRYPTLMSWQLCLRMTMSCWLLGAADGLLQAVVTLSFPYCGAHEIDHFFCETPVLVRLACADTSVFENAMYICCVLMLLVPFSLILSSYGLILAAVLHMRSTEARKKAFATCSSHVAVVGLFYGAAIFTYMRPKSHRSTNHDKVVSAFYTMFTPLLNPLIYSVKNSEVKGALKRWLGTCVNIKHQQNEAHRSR
# In short: as §1
# OR2T35 (Homo sapiens) = OR2T35 (Homo sapiens) (UniProt Q8NGX2)
# Chain of OR2T35 (Homo sapiens) (Q8NGX2 whole entry): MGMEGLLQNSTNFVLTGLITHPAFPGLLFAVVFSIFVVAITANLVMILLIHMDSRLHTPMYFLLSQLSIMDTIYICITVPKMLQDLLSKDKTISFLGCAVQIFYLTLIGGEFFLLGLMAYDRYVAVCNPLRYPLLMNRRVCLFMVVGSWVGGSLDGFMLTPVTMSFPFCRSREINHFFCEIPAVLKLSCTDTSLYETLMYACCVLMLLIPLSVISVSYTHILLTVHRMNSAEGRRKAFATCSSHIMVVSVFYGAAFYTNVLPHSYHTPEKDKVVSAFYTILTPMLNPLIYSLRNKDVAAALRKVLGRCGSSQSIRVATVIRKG
# In short: as §1
# OR2T5 (Homo sapiens) = OR2T5 (Homo sapiens) (UniProt Q6IEZ7)
# Chain of OR2T5 (Homo sapiens) (Q6IEZ7 whole entry): as the sequence (Q8NH02 whole entry) above, with R13K, Q24R counted along it
# In short: as §1
# OR2T6 (Homo sapiens) = OR2T6 (Homo sapiens) (UniProt Q8NHC8)
# Chain of OR2T6 (Homo sapiens) (Q8NHC8 whole entry): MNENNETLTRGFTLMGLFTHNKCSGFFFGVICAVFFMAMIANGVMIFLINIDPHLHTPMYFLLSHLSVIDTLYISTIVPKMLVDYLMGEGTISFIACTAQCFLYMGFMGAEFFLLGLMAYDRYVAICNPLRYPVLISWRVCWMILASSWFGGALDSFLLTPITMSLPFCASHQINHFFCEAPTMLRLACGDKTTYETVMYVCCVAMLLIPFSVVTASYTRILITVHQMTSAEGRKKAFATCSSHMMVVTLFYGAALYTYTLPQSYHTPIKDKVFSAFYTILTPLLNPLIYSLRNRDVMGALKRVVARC
# In short: as §1
# OR2T7 (Homo sapiens) = OR2T7 (Homo sapiens) (UniProt P0C7T2)
# Chain of OR2T7 (Homo sapiens) (P0C7T2 whole entry): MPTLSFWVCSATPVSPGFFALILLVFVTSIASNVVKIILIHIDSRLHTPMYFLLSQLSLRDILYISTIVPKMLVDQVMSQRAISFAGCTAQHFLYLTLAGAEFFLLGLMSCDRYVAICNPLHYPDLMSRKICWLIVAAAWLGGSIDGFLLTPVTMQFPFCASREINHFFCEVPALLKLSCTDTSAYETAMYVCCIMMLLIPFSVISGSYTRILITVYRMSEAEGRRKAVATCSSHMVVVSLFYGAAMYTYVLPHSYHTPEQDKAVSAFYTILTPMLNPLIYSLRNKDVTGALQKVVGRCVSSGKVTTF
# In short: as §1
# OR2T2 L104F L262Q = test system: OR2T2 L104F L262Q
# In short: as §1
# OR2T2 L104F = test system: OR2T2 L104F
# Chain of OR2T2 L104F (as listed by the source, stated change not applied): as the sequence (Q6IF00 whole entry) above, with L104F counted along it
# In short: as §1
# OR2T2 Q313H = test system: OR2T2 Q313H
# Chain of OR2T2 Q313H (as listed by the source, stated change not applied): as the sequence (Q6IF00 whole entry) above, with Q313H counted along it
# In short: as §1
# OR2T3 L256F = test system: OR2T3 L256F
# Chain of OR2T3 L256F (as listed by the source, stated change not applied): as the sequence (Q8NH03 whole entry) above, with L256F counted along it
# In short: as §1
# OR2T3 R298C = test system: OR2T3 R298C
# Chain of OR2T3 R298C (as listed by the source, stated change not applied): as the sequence (Q8NH03 whole entry) above, with R298C counted along it
# In short: as §1
# OR2T3 Y109H = test system: OR2T3 Y109H
# Chain of OR2T3 Y109H (as listed by the source, stated change not applied): as the sequence (Q8NH03 whole entry) above, with Y109H counted along it
# In short: as §1
# OR2T5 K13R K41M G45E = test system: OR2T5 K13R K41M G45E
# In short: as §1
# OR2T5 K13R L134F = test system: OR2T5 K13R L134F
# In short: as §1
# OR2T6 C23G = test system: OR2T6 C23G
# Chain of OR2T6 C23G (as listed by the source, stated change not applied): as the sequence (Q8NHC8 whole entry) above, with C23G counted along it
# In short: as §1
smiles,measurement,setting,value
O=CC=Cc1ccccc1,odorant receptor agonist call,OR2T34 (Homo sapiens),active
Cc1cccc(C)c1,odorant receptor agonist call,OR2T4 (Homo sapiens),inactive
O=Cc1ccccc1,odorant receptor agonist call,OR2T34 (Homo sapiens),inactive
Cc1c([N+](=O)[O-])c(C)c([N+](=O)[O-])c(C(C)(C)C)c1[N+](=O)[O-],odorant receptor agonist call,OR2T2 (Homo sapiens),inactive
same,odorant receptor agonist call,OR2T27 (Homo sapiens),inactive
same,odorant receptor agonist call,OR2T29 (Homo sapiens),inactive
same,odorant receptor agonist call,OR2T3 (Homo sapiens),inactive
same,odorant receptor agonist call,OR2T33 (Homo sapiens),inactive
same,odorant receptor agonist call,OR2T34 (Homo sapiens),inactive
same,odorant receptor agonist call,OR2T35 (Homo sapiens),inactive
same,odorant receptor agonist call,OR2T4 (Homo sapiens),inactive
same,odorant receptor agonist call,OR2T5 (Homo sapiens),inactive
same,odorant receptor agonist call,OR2T6 (Homo sapiens),inactive
same,odorant receptor agonist call,OR2T7 (Homo sapiens),inactive
COc1ccc(C=O)cc1,odorant receptor agonist call,OR2T4 (Homo sapiens),inactive
C=CCOC(=O)Cc1ccccc1,odorant receptor agonist call,OR2T2 (Homo sapiens),inactive
same,odorant receptor agonist call,OR2T2 L104F L262Q,inactive
same,odorant receptor agonist call,OR2T2 L104F,inactive
same,odorant receptor agonist call,OR2T2 Q313H,inactive
same,odorant receptor agonist call,OR2T27 (Homo sapiens),inactive
same,odorant receptor agonist call,OR2T29 (Homo sapiens),inactive
same,odorant receptor agonist call,OR2T3 (Homo sapiens),inactive
same,odorant receptor agonist call,OR2T3 L256F,inactive
same,odorant receptor agonist call,OR2T3 R298C,inactive
same,odorant receptor agonist call,OR2T3 Y109H,inactive
same,odorant receptor agonist call,OR2T33 (Homo sapiens),inactive
same,odorant receptor agonist call,OR2T34 (Homo sapiens),inactive
same,odorant receptor agonist call,OR2T35 (Homo sapiens),inactive
same,odorant receptor agonist call,OR2T4 (Homo sapiens),inactive
same,odorant receptor agonist call,OR2T5 (Homo sapiens),inactive
same,odorant receptor agonist call,OR2T5 K13R K41M G45E,inactive
same,odorant receptor agonist call,OR2T5 K13R L134F,inactive
same,odorant receptor agonist call,OR2T6 (Homo sapiens),inactive
same,odorant receptor agonist call,OR2T6 C23G,inactive
